Key:
[1] = tested on: U-251; assay: Growth inhibition of human U251 cells after 2 days by MTT assay; type: functional; conditions: U-251, 48 h
[2] = tested on: HCT-116; assay: Growth inhibition of human HCT116 cells after 2 days by MTT assay; type: functional; conditions: HCT-116, 48 h; for CC50: read-out: LC50 (the source's name)
[3] = target: T1, NAD-dependent protein deacetylase sirtuin-1 (Homo sapiens, UniProt Q96EB6); assay: Inhibition of SIRT1
T1 sequence (Q96EB6 whole entry): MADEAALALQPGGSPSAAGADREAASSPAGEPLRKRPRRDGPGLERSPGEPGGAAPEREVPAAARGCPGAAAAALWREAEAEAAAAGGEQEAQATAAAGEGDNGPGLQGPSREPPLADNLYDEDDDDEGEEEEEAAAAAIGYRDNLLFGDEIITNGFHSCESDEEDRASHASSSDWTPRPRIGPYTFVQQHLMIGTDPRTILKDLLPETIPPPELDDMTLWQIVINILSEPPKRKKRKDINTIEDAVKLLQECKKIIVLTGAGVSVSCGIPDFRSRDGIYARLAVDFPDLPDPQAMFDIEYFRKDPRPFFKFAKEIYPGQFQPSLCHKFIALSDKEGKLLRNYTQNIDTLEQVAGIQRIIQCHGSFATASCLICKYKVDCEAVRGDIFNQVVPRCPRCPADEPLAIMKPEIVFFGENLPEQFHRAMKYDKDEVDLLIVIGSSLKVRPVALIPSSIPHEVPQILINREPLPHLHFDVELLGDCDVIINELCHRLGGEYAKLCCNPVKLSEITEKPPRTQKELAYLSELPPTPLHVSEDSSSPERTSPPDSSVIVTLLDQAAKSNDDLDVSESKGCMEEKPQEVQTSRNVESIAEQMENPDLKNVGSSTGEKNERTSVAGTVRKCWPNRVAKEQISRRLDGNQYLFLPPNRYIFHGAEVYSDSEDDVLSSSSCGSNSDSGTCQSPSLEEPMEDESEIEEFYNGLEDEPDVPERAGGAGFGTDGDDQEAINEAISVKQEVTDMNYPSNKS

[4] = Antitumor activity against mouse EAC cells allografted in Swiss albino mouse assessed as decrease in tumor weight at 0.2 mmol/kg, ip administered from day 1 to day 7 every 24 hrs; type: functional; conditions: Ehrlich
How it was run: (§1)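 EAC cells kept by intraperitoneal passage in Swiss albino mice (18-20 g, 10 weeks) every 10 days; 9-day-old cells in isotonic saline adjusted to 10×10^6 cells/mL, 0.1 mL per 10 g injected ip on day 0. Seven daily ip doses in PBS pH 7.2 (0.1 mL/10 g), days 1-7; vehicle control. Day 8 sacrifice after 6 h fast.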

[5] = target: Histone deacetylase 1 (Homo sapiens, UniProt Q13547); assay: Inhibition of HDAC1 using Fluor de Lys as substrate by fluorescence analysis
Chain of Histone deacetylase 1 (Q13547 whole entry): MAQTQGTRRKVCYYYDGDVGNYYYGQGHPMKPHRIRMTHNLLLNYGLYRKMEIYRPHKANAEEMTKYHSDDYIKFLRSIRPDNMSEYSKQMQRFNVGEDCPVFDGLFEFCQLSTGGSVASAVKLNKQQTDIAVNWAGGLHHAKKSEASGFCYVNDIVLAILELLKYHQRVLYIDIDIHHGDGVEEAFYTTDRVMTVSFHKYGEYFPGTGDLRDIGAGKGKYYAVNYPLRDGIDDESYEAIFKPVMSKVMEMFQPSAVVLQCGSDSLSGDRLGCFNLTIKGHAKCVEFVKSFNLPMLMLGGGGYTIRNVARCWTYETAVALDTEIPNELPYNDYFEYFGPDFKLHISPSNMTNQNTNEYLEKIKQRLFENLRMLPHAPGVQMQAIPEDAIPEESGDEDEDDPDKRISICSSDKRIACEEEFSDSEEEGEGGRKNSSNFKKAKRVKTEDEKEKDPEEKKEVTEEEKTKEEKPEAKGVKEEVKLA

[6] = Antitumor activity against mouse EAC cells allografted in Swiss albino mouse assessed as decrease in tumor cell at 0.2 mmol/kg, ip administered from day 1 to day 7 every 24 hrs; type: functional; conditions: Ehrlich; how it was run: as §1

| Structure (SMILES) | GI50 [1] | TGI [1] | GI50 [2] | TGI [2] | CC50 [2] | IC50 [3] | LC50 (concentration killing 50% of cells) [1] | inhibition in vivo at 200 µmol/kg [4] | IC50 [5] | inhibition in vivo at 200 µmol/kg [6] |
| --- | --- | --- | --- | --- | --- | --- | --- | --- | --- | --- |
| Nc1ccccc1NC(=O)c1ccc(CNC(=O)OCc2cccnc2)cc1 [ENTINOSTAT] | 6.5 µM | 40 µM | 0.6 µM | > 100 µM | > 100 µM | > 100 µM | – | – | – | – |
| Nc1ccccc1NC(=O)c1ccc(NCC(=O)Nc2cc(Cl)ccc2Cl)cc1 | 38.6 µM | > 100 µM | 7.9 µM | 66 µM | > 100 µM | – | > 100 µM | 58.3% | 8.6 µM | 56.2% |
| Nc1ccccc1NC(=O)CCCNCC(=O)Nc1cccc(Cl)c1 | 19.5 µM | > 100 µM | 11.6 µM | 75 µM | > 100 µM | – | > 100 µM | 32.1% | 1.8 µM | 22.5% |
| Nc1ccccc1NC(=O)c1ccc(NCC(=O)Nc2ccccc2)cc1 | 65 µM | > 100 µM | 45.3 µM | > 100 µM | > 100 µM | – | > 100 µM | 18.5% | 7.4 µM | 30.5% |
| Nc1ccccc1NC(=O)CCCNCC(=O)Nc1cccc([N+](=O)[O-])c1 | 15 µM | 93.5 µM | 0.9 µM | 22.5 µM | > 100 µM | – | > 100 µM | 40.6% | 2.3 µM | 36% |
| Nc1ccccc1NC(=O)CCCNCC(=O)Nc1ccc(Cl)cc1 | 11.4 µM | 75 µM | 5.5 µM | 45 µM | > 100 µM | – | > 100 µM | 72.7% | 1.4 µM | 75% |
| Nc1ccccc1NC(=O)c1ccc(NCC(=O)Nc2ccc(Cl)cc2)cc1 | 9.4 µM | 62.5 µM | 4.2 µM | 62.5 µM | > 100 µM | – | > 100 µM | 79.4% | 1 µM | 73.3% |
| Cc1ccc(NC(=O)CNCCCC(=O)Nc2ccccc2N)cc1 | 57 µM | > 100 µM | 17.9 µM | > 100 µM | > 100 µM | – | > 100 µM | 42.8% | 7.5 µM | 18.9% |
| Nc1ccccc1NC(=O)CCCNCC(=O)Nc1ccccc1Cl | 28.6 µM | > 100 µM | 21.8 µM | > 100 µM | > 100 µM | – | > 100 µM | 21.4% | 2.9 µM | 12.7% |
| Nc1ccccc1NC(=O)CCCNCC(=O)Nc1ccccc1[N+](=O)[O-] | 32 µM | > 100 µM | 2.8 µM | 32 µM | > 100 µM | – | > 100 µM | 41.3% | 3.1 µM | 10.5% |
| COc1ccc(NC(=O)CNc2ccc(C(=O)Nc3ccccc3N)cc2)cc1 | 25.5 µM | > 100 µM | 7.5 µM | 38 µM | > 100 µM | – | > 100 µM | 66.6% | 3.1 µM | 62.3% |
| Nc1ccccc1NC(=O)c1ccc(NCC(=O)Nc2ccccc2[N+](=O)[O-])cc1 | 18 µM | 83 µM | 3.5 µM | 25 µM | > 100 µM | – | > 100 µM | 12.9% | 2 µM | 19.7% |

— ChEMBL document CHEMBL2034971, “Appraisal of GABA and PABA as linker: design and synthesis of novel benzamide based histone deacetylase inhibitors” (Eur J Med Chem, 2012)
